Data taken from ChEMBL document CHEMBL3112425, “Design, synthesis, and structure-activity relationship studies of a potent PACE4 inhibitor” (J Med Chem, 2014).
Square brackets hold non-standard residues; d marks the D form. Peptide text beside a SMILES is read from it. * marks the point of attachment. Phe(4-guanidino) = N=C(N)Nc1ccc(C[C@H](N)C(=O)O)cc1; NH(4-amidinobenzyl) = N=C(N)c1ccc(CN*)cc1; X2 = N=C(N)NCCCN(CC(N)=O)N*; Nle = CCCC[C@H](N)C(=O)O

Columns and labels:
LNCaP = experiment: Cytotoxicity against human LNCAP cells after 72 hrs by MTT assay; assay type: functional, cell-based
In short: (§1)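 Prostate cancer cells were kept in RPMI 1640 at 37 °C, 5% CO2, with 5% FBS for DU145 and 10% FBS for LNCaP and PC3. After 24 h, medium was changed and peptides added at various concentrations, up to 350 μM. Viability was read by MTT after 72 h treatment. IC50 from dose–response curves, triplicate, mean ± SEM.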

Furin = Furin (Homo sapiens, UniProt P09958); experiment: Inhibition of human recombinant furin expressed in drosophila schneider 2 cells using pyroGlu-Arg-Thr-Lys-Arg-AMC as substrate after 1 hr
In short: (§2)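 Human enzymes were expressed in Drosophila S2 cells and purified. Fluorogenic pyroGlu-RTKR-AMC was used at fixed concentration with varied inhibitor, 37 °C over 1 h. Buffers: furin, 100 mM Hepes pH 7.5, 1 mM CaCl2, 1 mM β-mercaptoethanol, 1.8 mg/mL BSA; PACE4 and PC7, 20 mM Bis-Tris pH 6.5, 1 mM CaCl2, 1.8 mg/mL BSA; PC2, same buffer at pH 5.7. Ki from IC50 (Cheng–Prusoff), or apparent Ki (Morrison) for tight binders. Triplicate, mean ± SD.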

DU-145 = experiment: Cytotoxicity against human DU145 cells after 72 hrs by MTT assay; assay type: functional, cell-based; conditions: DU-145, 72 h; in short: as §1
[1] = biological target: T1, Proprotein convertase subtilisin/kexin type 6 (Homo sapiens, UniProt P29122); experiment: Inhibition of human recombinant PACE4 expressed in drosophila schneider 2 cells using pyroGlu-Arg-Thr-Lys-Arg-AMC as substrate after 1 hr; in short: as §2
T1 sequence (P29122 whole entry): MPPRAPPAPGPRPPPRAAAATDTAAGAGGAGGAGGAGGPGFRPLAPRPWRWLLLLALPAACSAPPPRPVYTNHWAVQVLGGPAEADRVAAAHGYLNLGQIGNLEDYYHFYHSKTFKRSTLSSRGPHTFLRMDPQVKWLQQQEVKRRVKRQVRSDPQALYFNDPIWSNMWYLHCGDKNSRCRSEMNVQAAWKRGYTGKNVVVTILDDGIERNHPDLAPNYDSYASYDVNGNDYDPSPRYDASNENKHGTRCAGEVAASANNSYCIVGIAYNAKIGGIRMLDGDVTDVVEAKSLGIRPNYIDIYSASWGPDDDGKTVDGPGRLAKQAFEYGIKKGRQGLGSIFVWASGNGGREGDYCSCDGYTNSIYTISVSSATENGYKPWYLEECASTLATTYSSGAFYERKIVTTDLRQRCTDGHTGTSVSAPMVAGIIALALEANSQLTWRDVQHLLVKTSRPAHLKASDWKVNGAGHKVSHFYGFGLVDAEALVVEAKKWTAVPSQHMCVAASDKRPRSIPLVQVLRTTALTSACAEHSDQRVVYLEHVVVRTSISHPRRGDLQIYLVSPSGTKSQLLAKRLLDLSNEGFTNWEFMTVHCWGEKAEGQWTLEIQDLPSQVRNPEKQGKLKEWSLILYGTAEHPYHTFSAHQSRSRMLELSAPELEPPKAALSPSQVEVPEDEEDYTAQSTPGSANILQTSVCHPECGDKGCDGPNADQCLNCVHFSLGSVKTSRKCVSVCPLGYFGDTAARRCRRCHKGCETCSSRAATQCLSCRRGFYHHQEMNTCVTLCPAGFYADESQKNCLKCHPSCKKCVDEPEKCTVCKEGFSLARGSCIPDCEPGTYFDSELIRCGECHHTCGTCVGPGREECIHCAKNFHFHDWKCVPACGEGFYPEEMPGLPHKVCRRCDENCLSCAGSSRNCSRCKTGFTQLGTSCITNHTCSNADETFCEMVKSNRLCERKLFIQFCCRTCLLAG

[2] = Acute toxicity in human DU145 cells assessed as cell death/lysis at 100 uM after 4 hrs by LDH assay; assay type: cell-based, DU-145; conditions: read-out: INH
In short: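 DU145 cells (RPMI 1640, 5% FBS, 37 °C, 5% CO2) plated; 24 h later peptides added at 100 μM. After 4 h, release of lactate dehydrogenase into the medium was quantified enzymatically with a commercial LDH cytotoxicity kit as the measure of acute membrane damage/lysis.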

PC-3 [3] = experiment: Cytotoxicity against human PC3 cells up to 350 uM after 72 hrs by MTT assay; assay type: functional; in short: as §1
Plasma = experiment: Drug degradation in CD-1 mouse plasma at 0.5 ug/uL after 30 mins by MALDI-TOF MS analysis; assay type: ADME, cell-free; conditions: 0.5 h
In short: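 For fragment mapping, 100 μg peptide was incubated in murine plasma at 37 °C. At each time point, plasma samples were quenched with 3% TFA. Proteins were precipitated with 2 volumes acetonitrile and centrifuged at 17 000g. Supernatants were analyzed by MALDI-TOF MS for C-terminally truncated fragments.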

PC-3 [4] = experiment: Cytotoxicity against human PC3 cells after 72 hrs by MTT assay; assay type: functional, cell-based; conditions: PC-3, 72 h; in short: as §1
[5] = Half life in CD-1 mouse plasma at 0.5 ug/uL by RP-HPLC analysis; assay type: ADME, cell-free
In short: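 Peptides at 0.5 μg/μL were incubated at 37 °C in heparinized plasma pooled from mixed-sex CD1 mice. At each time point the reaction was stopped with 1 M guanidinium-HCl, then acetonitrile, and proteins were spun out. Supernatant peptide AUC (RP-HPLC) was compared with non-incubated samples. Half-life came from a one-phase decay fit. Run ≥3 times, duplicate per time point.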

Sequence of Furin (P09958 whole entry): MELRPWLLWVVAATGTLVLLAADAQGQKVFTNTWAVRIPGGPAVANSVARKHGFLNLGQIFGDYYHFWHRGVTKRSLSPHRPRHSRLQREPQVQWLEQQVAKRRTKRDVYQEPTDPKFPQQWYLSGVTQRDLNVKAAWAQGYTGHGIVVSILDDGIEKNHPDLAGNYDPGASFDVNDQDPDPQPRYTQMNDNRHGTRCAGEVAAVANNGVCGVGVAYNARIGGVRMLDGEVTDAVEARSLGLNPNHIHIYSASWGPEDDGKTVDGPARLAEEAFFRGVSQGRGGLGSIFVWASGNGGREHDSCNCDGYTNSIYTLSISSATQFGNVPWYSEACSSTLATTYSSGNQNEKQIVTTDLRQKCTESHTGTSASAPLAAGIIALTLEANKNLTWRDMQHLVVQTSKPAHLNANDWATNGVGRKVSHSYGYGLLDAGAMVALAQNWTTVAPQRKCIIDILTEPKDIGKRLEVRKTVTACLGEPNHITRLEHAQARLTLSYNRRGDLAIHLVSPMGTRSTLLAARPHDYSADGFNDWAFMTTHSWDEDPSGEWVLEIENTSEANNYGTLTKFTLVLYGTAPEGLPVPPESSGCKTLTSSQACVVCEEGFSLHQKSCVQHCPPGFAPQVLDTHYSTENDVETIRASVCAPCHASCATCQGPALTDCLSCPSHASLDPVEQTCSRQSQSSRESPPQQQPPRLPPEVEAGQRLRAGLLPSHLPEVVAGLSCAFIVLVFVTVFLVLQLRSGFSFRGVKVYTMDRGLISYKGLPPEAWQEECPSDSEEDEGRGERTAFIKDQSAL

CCCC[C@H](NC(C)=O)C(=O)N[C@@H](CC(C)C)C(=O)N[C@@H](CC(C)C)C(=O)N[C@@H](CC(C)C)C(=O)N[C@@H](CCCNC(=N)N)C(=O)N[C@H](C(=O)N[C@@H](CCCCN)C(=O)N[C@@H](CCCNC(=N)N)C(N)=O)C(C)C
IC50 (LNCaP): 180000 nM | Ki (Furin): 650 nM | IC50 (DU-145): 150000 nM | Ki [1]: 21 nM | cytotoxicity at 4 h, 100 µM [2]: < 5% | inhibition (INH) (PC-3 [3]): <50%

CCCC[C@H](NC(C)=O)C(=O)N[C@@H](CCCC)C(=O)N[C@@H](CCCC)C(=O)N[C@@H](CCCC)C(=O)N[C@@H](CCCNC(=N)N)C(=O)N[C@H](C(=O)N[C@@H](CCCCN)C(=O)N[C@@H](CCCNC(=N)N)C(N)=O)C(C)C
Ki (Furin): 2550 nM | Ki [1]: 500 nM

CCCC[C@H](NC(C)=O)C(=O)N[C@@H](CCCC)C(=O)N[C@@H](CC(C)C)C(=O)N[C@@H](CC(C)C)C(=O)N[C@@H](CCCN=C(N)N)C(=O)N[C@H](C(=O)N[C@@H](CCCCN)C(=O)N[C@@H](CCCN=C(N)N)C(N)=O)C(C)C
Ki (Furin): 950 nM | Ki [1]: 57 nM

CCCC[C@H](NC(C)=O)C(=O)N[C@@H](CCCC)C(=O)N[C@@H](CC(C)C)C(=O)N[C@@H](CCCC)C(=O)N[C@@H](CCCN=C(N)N)C(=O)N[C@H](C(=O)N[C@@H](CCCCN)C(=O)N[C@@H](CCCN=C(N)N)C(N)=O)C(C)C
Ki (Furin): 1070 nM | Ki [1]: 60 nM

CCCC[C@H](NC(C)=O)C(=O)N[C@@H](CC(C)C)C(=O)N[C@@H](CC(C)C)C(=O)N[C@@H](CCCC)C(=O)N[C@@H](CCCNC(=N)N)C(=O)N[C@H](C(=O)N[C@@H](CCCCN)C(=O)N[C@@H](CCCNC(=N)N)C(N)=O)C(C)C
IC50 (LNCaP): 90000 nM | Stability (Plasma): Unstable | Ki (Furin): 680 nM | IC50 (DU-145): 40000 nM | Ki [1]: 14 nM | cytotoxicity at 4 h, 100 µM [2]: < 5% | inhibition (INH) (PC-3 [3]): <50%

CC(=O)N[C@@H](CC(C)C)C(=O)N[C@H](CC(C)C)C(=O)N[C@@H](CC(C)C)C(=O)N[C@@H](CC(C)C)C(=O)N[C@@H](CCCN=C(N)N)C(=O)N[C@H](C(=O)N[C@@H](CCCCN)C(=O)N[C@@H](CCCN=C(N)N)C(N)=O)C(C)C
Ki (Furin): 2800 nM | Ki [1]: 700 nM

CC(=O)N[C@@H](CC(C)C)C(=O)N[C@@H](CC(C)C)C(=O)N[C@H](CC(C)C)C(=O)N[C@@H](CC(C)C)C(=O)N[C@@H](CCCNC(=N)N)C(=O)N[C@H](C(=O)N[C@@H](CCCCN)C(=O)N[C@@H](CCCNC(=N)N)C(N)=O)C(C)C
IC50 (LNCaP): 130000 nM | Ki (Furin): 980 nM | IC50 (DU-145): 190000 nM | Ki [1]: 6260 nM | cytotoxicity at 4 h, 100 µM [2]: < 5% | inhibition (INH) (PC-3 [3]): <50%

CC(=O)N[C@@H](CC(C)C)C(=O)N[C@@H](CC(C)C)C(=O)N[C@@H](CC(C)C)C(=O)N[C@H](CC(C)C)C(=O)N[C@@H](CCCNC(=N)N)C(=O)N[C@H](C(=O)N[C@@H](CCCCN)C(=O)N[C@@H](CCCNC(=N)N)C(N)=O)C(C)C
Ki (Furin): 9550 nM | Ki [1]: 14000 nM

CCCC[C@@H](NC(C)=O)C(=O)N[C@@H](CC(C)C)C(=O)N[C@@H](CC(C)C)C(=O)N[C@@H](CC(C)C)C(=O)N[C@@H](CCCNC(=N)N)C(=O)N[C@H](C(=O)N[C@@H](CCCCN)C(=O)N[C@@H](CCCNC(=N)N)C(N)=O)C(C)C
IC50 (PC-3 [4]): 150000 nM | IC50 (LNCaP): 90000 nM | Ki (Furin): 800 nM | IC50 (DU-145): 80000 nM | Ki [1]: 25 nM | half-life at 0.5 ug/uL [5]: 7.1 h | cytotoxicity at 4 h, 100 µM [2]: < 5%

CC(=O)N[C@@H](CC(C)C)C(=O)N[C@@H](CC(C)C)C(=O)N[C@@H](CC(C)C)C(=O)N[C@@H](CC(C)C)C(=O)N[C@@H](CCCNC(=N)N)C(=O)N[C@H](C(=O)N[C@@H](CCCCN)C(=O)NN(CCCNC(=N)N)CC(N)=O)C(C)C (Ac-LLLLRVK-X2)
IC50 (LNCaP): 240000 nM | Ki (Furin): 1120 nM | IC50 (DU-145): 270000 nM | Ki [1]: 400 nM | half-life at 0.5 ug/uL [5]: 5.6 h | cytotoxicity at 4 h, 100 µM [2]: < 5% | inhibition (INH) (PC-3 [3]): <50%

CC(=O)N[C@@H](CC(C)C)C(=O)N[C@@H](CC(C)C)C(=O)N[C@@H](CC(C)C)C(=O)N[C@@H](CC(C)C)C(=O)N[C@@H](CCCNC(=N)N)C(=O)N[C@H](C(=O)N[C@@H](CCCCN)C(=O)NCc1ccc(C(=N)N)cc1)C(C)C (Ac-LLLLRVK-{NH(4-amidinobenzyl)})
IC50 (PC-3 [4]): 150000 nM | IC50 (LNCaP): 40000 nM | IC50 (DU-145): 25000 nM

CC(=O)N[C@@H](CC(C)C)C(=O)N[C@@H](CC(C)C)C(=O)N[C@@H](CC(C)C)C(=O)N[C@@H](CC(C)C)C(=O)N[C@@H](CCCNC(=N)N)C(=O)N[C@H](C(=O)N[C@@H](CCCCN)C(=O)N[C@@H](Cc1ccc(NC(=N)N)cc1)C(N)=O)C(C)C (Ac-LLLLRVK[Phe(4-guanidino)]-NH2)
Ki (Furin): 11000 nM | Ki [1]: 960 nM

CCCC[C@H](NC(=O)[C@H](CC(C)C)NC(=O)[C@H](CC(C)C)NC(=O)[C@H](CC(C)C)NC(C)=O)C(=O)N[C@@H](CCCN=C(N)N)C(=O)N[C@H](C(=O)N[C@@H](CCCCN)C(=O)N[C@@H](CCCN=C(N)N)C(N)=O)C(C)C (Ac-LLL[Nle]RVKR-NH2)
Ki (Furin): 560 nM | Ki [1]: 27 nM | cytotoxicity at 4 h, 100 µM [2]: < 5%

CCCC[C@H](NC(=O)[C@H](CC(C)C)NC(=O)[C@H](CC(C)C)NC(=O)[C@H](CC(C)C)NC(C)=O)C(=O)N[C@@H](CCCNC(=N)N)C(=O)N[C@H](C(=O)N[C@@H](CCCCN)C(=O)N[C@@H](CCCNC(=N)N)C(N)=O)C(C)C (Ac-LLL[Nle]RVKR-NH2)
IC50 (LNCaP): 220000 nM | IC50 (DU-145): 110000 nM | inhibition (INH) (PC-3 [3]): <50%

CCCC[C@H](NC(=O)[C@H](CC(C)C)NC(=O)[C@H](CC(C)C)NC(C)=O)C(=O)N[C@@H](CCCC)C(=O)N[C@@H](CCCN=C(N)N)C(=O)N[C@H](C(=O)N[C@@H](CCCCN)C(=O)N[C@@H](CCCN=C(N)N)C(N)=O)C(C)C (Ac-LL[Nle][Nle]RVKR-NH2)
Ki (Furin): 2100 nM | Ki [1]: 350 nM

CCCC[C@H](NC(=O)[C@H](CC(C)C)NC(C)=O)C(=O)N[C@@H](CC(C)C)C(=O)N[C@@H](CC(C)C)C(=O)N[C@@H](CCCNC(=N)N)C(=O)N[C@H](C(=O)N[C@@H](CCCCN)C(=O)N[C@@H](CCCNC(=N)N)C(N)=O)C(C)C (Ac-L[Nle]LLRVKR-NH2)
Ki (Furin): 980 nM | Ki [1]: 39 nM

CCCC[C@H](NC(=O)[C@H](CC(C)C)NC(C)=O)C(=O)N[C@@H](CCCC)C(=O)N[C@@H](CC(C)C)C(=O)N[C@@H](CCCN=C(N)N)C(=O)N[C@H](C(=O)N[C@@H](CCCCN)C(=O)N[C@@H](CCCN=C(N)N)C(N)=O)C(C)C (Ac-L[Nle][Nle]LRVKR-NH2)
Ki (Furin): 2300 nM | Ki [1]: 170 nM
